OX1R antag-1: antagonists of human orexin 1 receptor (OX1R) | inhibition, % at 6.6 µM | OX1R-expressing cells, FRET antagonist read-out | 1.8% of 330,000 active | Orexin/Hypocretin receptor type 1 (Homo sapiens), O43613 | AID 485270, 2010; in the data active = inhibition mostly above about 38%, no sharp cut-off; inactive = mostly below about 40%;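 also: 0% = agonist challenge alone and 100% = reference antagonist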
GalR3 antagonist: GalR3 antagonists in HEK293 cells, primary screen, cell-based, fluorescence readout; 0.44% of 360,000 active; Galanin receptor type 3 (Homo sapiens), O60755; inhibition, % at 3 µM; HEK293 GalR3-CNG cAMP membrane potential fluorescence; galR3 body fused to GalR1 C-terminus;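 active = inhibition above the screen-wide average plus 3 SD, cut at about 13% in these data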;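 also: forskolin and galanin both at EC90 stimulate the cells; cAMP rise reported by CNG channel membrane potential dye signal; 0% = forskolin plus galanin with DMSO and 100% = forskolin alone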
Target sequence (O60755 1-299 limits assumed): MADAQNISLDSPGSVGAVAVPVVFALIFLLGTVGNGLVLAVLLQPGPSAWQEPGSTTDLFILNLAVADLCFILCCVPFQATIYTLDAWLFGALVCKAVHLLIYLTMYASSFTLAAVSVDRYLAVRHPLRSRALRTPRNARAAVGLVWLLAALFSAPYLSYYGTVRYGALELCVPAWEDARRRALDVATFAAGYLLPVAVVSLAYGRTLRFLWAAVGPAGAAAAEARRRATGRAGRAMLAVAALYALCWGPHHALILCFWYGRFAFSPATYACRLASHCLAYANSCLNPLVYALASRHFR
OX1R antag-2: OX1R (HCRTR1) antagonists, primary screen, fluorescence, CHO/OX1R cells, Fluo-8 calcium, orexin A. Orexin/Hypocretin receptor type 1 (Homo sapiens), O43613. Fluo-8 calcium fluorescence. inhibition, % at 5 µM. 0.43% of 330,000 active;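 active = inhibition above its plate's threshold, mean inhibition of all tested compounds on the plate plus 3 SD, cut at about 37% in these data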;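 also: 0% = orexin A challenge wells and 100% = SB-334867-A antagonist wells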
CHO parental Ca: ATP-evoked calcium signal inhibitors, parental CHO, primary screen, counter-screen for OX1R antagonist project, cell-based, fluorescence, Fluo-8 calcium dye | AID 463079, 2010 | parental CHO-K1, ATP-induced calcium, Fluo-8 fluorescence | 0.63% of 330,000 active | inhibition, % at 5.6 µM;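 active = inhibition above that plate's mean sample inhibition plus 3 SD, cut at about 26% in these data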;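 also: 0% = ATP-challenged DMSO wells and 100% = DMSO wells without ATP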
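Test system: untransfected parental CHO cell line. Compound: one dose, 5.6 µM nominal. Detection: intracellular calcium via Fluo-8 no-wash fluorescent dye. Measure: % inhibition. Benchmarks: ATP-challenged DMSO wells low, unchallenged DMSO wells high.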
GPR7 antag: GPR7 receptor antagonists, primary screen, cell-based, fluorescence, single concentration | GPR7-expressing cells, fluorescence antagonist assay | 1.1% of 290,000 active | inhibition, % at 4.4 µM; in the data active = inhibition above about 16%, passing the limit was not always enough;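 also: cells stimulated with the agonist NPW; 0% = agonist with vehicle and 100% = vehicle without agonist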
Target sequence (P48145 whole entry, looked up): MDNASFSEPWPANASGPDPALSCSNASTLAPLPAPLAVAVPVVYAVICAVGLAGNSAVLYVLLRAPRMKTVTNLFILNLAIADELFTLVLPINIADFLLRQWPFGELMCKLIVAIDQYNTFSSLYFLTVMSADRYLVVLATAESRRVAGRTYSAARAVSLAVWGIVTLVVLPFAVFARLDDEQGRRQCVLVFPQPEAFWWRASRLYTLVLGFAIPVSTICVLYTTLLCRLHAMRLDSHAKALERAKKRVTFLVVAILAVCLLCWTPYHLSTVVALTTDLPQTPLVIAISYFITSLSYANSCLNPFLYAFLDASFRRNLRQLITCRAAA
The depositor's hits bear a star; . = no result given. Shown are actives, neighbours in structure and some others; about 3.1% of the full set was active somewhere.

SMILES	OX1R antag-1	GalR3 antagonist	OX1R antag-2	CHO parental Ca	GPR7 antag
COC(=O)c1sc(NC(=O)COc2cccc(C)c2)nc1C	69.2*	-5.6	-13.4	-6.4	12.7
O=C1NC(=O)C(CC(=O)N(Cc2ccco2)C2(C(=O)NC3CCCC3)CCCCC2)N1 (centres undefined)	14.8	-3.8	-4.9	-9.4	10.9
Cc1ccc(-c2noc(CCCC(=O)NC3CCCCC3)n2)cc1	9.3	-8.9	-7.0	39.6*	15.1
CC1(C)C=Cc2c(ccc3c2OC[C@H](c2ccc(O)cc2O)C3)O1	0.1	4.0	51.9*	79.2*	.
Cn1cc(-c2ccc3c(c2)OCO3)c2ccccc21	.	-4.3	.	.	.
CCCCc1c(-c2ccccc2OC)ncn1Cc1cccc(F)c1F	.	-6.5	.	.	.
CN=C1C([N+](=O)[O-])=CC=C2C1=NC1(CCCCC1)N2O	49.6*	-2.1	-7.0	-3.9	-10.1
c1ccc(COc2ccc(-c3cc4nc(NCCN5CCOCC5)ccn4n3)cc2)cc1	.	-3.1	.	.	.
COc1cccc(C(C)(O)c2nc(-c3cnn(C)c3)cs2)c1 (centres undefined)	.	0.7	.	.	.
COc1ccc(NS(=O)(=O)c2ccc(Cl)c(C(=O)O)c2)cc1S(=O)(=O)N1CCCCC1	12.0	3.0	1.4	42.8*	-7.3
CCCCC[C@@H](C)N1C[C@H](COCc2ccccc2)Oc2cc(N3CCC[C@H]3C(N)=O)ccc2S1(=O)=O	.	-7.8	.	.	.
COc1ccc2c(C)cc(SCC(=O)c3ccc4c(c3)OCO4)nc2c1	39.6*	-3.3	-14.7	-21.9	-11.8
O=C(NC(=S)N1CCN(c2ccc(F)cc2)CC1)c1ccccc1	.	-6.5	.	.	.
CC1CCCN(C(=O)COC(=O)CSc2ccc(C(N)=O)cc2[N+](=O)[O-])C1 (centres undefined)	74.2*	-0.7	-15.8	-15.5	.
COc1ccccc1C(CNc1ncccc1[N+](=O)[O-])N(C)C (centres undefined)	67.2*	-2.8	-12.3	-12.7	3.9
Cc1nn(CCc2nn[nH]n2)c2nc(-c3ccc(C4CCCCC4)cc3)cc(C(F)(F)F)c12	11.3	-6.6	32.6	54.8*	5.3
COc1ccc(OC)c(S(=O)(=O)N2CCN(c3c(C)cccc3C)CC2)c1	13.0	.	-28.8	26.0*	-15.6
COc1ccc(/C=N/NC(=O)c2cc(-c3ccccc3)nc3ccccc23)c(OC)c1	42.3*	-6.8	20.5	-12.3	-6.6
CC(C)(CO)NCc1ccccc1OCC(=O)Nc1ccccc1	15.5	-0.5	5.4	-9.5	-9.2
O=C(CNC(=O)c1ccco1)N=Nc1c(O)[nH]c2ccc(Br)cc12	36.4*	-0.5	-8.0	-9.7	10.0
O=[N+]([O-])c1cc2c(ccc3occc32)o1	.	-8.6	.	.	.
CC1(C(=O)NNC(=O)c2cccc([N+](=O)[O-])c2)CC1(Br)Br (centres undefined)	42.4*	-8.6	-16.8	-23.1	-21.8
CCOC1=C2[C@H](c3ccccc3)N(S(=O)(=O)c3ccc(C)cc3)[C@H](C(C)C)[C@H]2C(C#N)(C#N)C(C#N)(C#N)C1	.	-3.9	.	.	.
NC(=O)C(=O)N/N=C/c1c2ccccc2cc2ccccc12	82.0*	-1.7	-6.2	-14.4	9.3
N#CCS(=O)(=O)c1cccc[n+]1[O-]	.	-6.2	.	.	.
SMILES	OX1R antag-1	GalR3 antagonist	OX1R antag-2	CHO parental Ca	GPR7 antag
CC(=O)Nc1ccc(C(=O)N2CCCCC2c2cc(C(=O)NCc3ccc(F)cc3)no2)cc1 (centres undefined)	.	-7.3	.	.	.
CCN(CC)c1ccc(C=Nc2cccc(S(=O)(=O)N3CCOCC3)c2)c(O)c1	7.6	-3.4	-11.2	-14.6	.
O=C(CN1CCCCCC1)Nc1cc([N+](=O)[O-])ccc1Cl	62.5*	-7.1	5.1	3.9	-5.2
COc1ccc(C(=O)Nc2cccc(NC(=O)c3cccs3)c2)cc1OC	74.7*	-2.6	2.2	-13.0	-13.4
COC(=O)C1=CN(c2ccc3c(c2)OCO3)C(N)=C(C#N)C1c1ccc(-c2ccccc2)cc1 (centres undefined)	.	-6.2	.	.	.
Cc1nc(-c2cccc(NC(=O)c3ccco3)c2)cs1	.	-2.1	.	.	6.1
O=C(NCc1cccnc1)c1cccn2c(=O)c3sccc3nc12	61.5*	-1.1	-36.6	-19.3	-7.1
CCOC(=O)CCC1(C(=O)OC)C(=O)CCCCCC=C1C(=O)OC (centres undefined)	.	-4.8	.	.	.
CCC(CCNC(=O)c1ccccc1)(CCNC(=O)c1ccccc1)[N+](=O)[O-]	.	-5.8	.	.	.
CCCCNC(=O)c1sc(=S)n2c1[nH]c(=O)c1ccccc12	52.1*	-4.2	-11.2	3.1	-8.6
O=c1oc2ccc3ccccc3c2cc1-c1nnc(-c2ccccc2)o1	73.7*	-4.6	-2.3	-4.8	11.8
O=C(NCC1CCN(C(=O)C(=O)c2cc3ccccc3o2)CC1)c1ccc2c(c1)OCC2	.	-4.1	.	.	.
Cc1ccc(NCc2cccc(B(O)O)c2)cc1	.	-6.9	.	.	.
COc1ccc(-c2cscc2N)cc1	.	-6.4	.	.	.
CC1(C)CC[C@]2(C(=O)O)CC[C@]3(C)C(=CC[C@@H]4[C@@]5(C)CC[C@H](O[C@@H]6O[C@H](C(=O)O)[C@@H](O)[C@H](O[C@@H]7OC[C@H](O)[C@H](O)[C@H]7O)[C@H]6O)C(C)(C)[C@@H]5CC[C@]43C)[C@@H]2C1	33.6	-4.7	110.8*	100.4*	.
CCOc1cc(CNC(=O)CCCn2c(=O)c3cccn3c3cccnc32)cc(OCC)c1OCC	67.9*	9.1	3.9	-18.5	-21.2
O=C1c2cccc3cccc(c23)C(=O)N1CC1CCN(CC(O)COc2ccc3ccccc3c2)CC1 (centres undefined)	23.2	-2.7	6.7	9.2	.
Cc1ccc(-c2csc(NCCn3c(-c4ccncc4)nc4ccccc43)n2)cc1	60.0*	-2.2	-9.9	-30.4	5.7
CCOC(=O)c1ccc(NC(=O)CCc2nc(-c3ccc(Cl)cc3)no2)cc1	18.1	-3.0	45.1*	46.5*	1.4
NC(=O)CC1NC(=O)c2cc([N+](=O)[O-])cc(I)c2OCCC(C(N)=O)NC(=O)[C@@H]2CCCN2C1=O (some centres undefined)	61.2*	-1.8	-15.2	-11.1	-7.4
Cc1ccc2ncc(S(=O)(=O)c3ccccc3)c(N3CCCCC3C)c2c1 (centres undefined)	32.8	1.0	-22.6	43.6*	-23.0
Cc1cccn2c(=O)c3cc(C(=O)NCc4ccccc4)c(=N)n(CCCN4CCOCC4)c3nc12	.	-3.8	.	.	.
CCCCOc1ccc(CC(=O)NO)cc1	3.5	-1.6	0.0	44.1*	-16.3
Fc1ccccc1CSc1nncn1NCc1cccs1	10.0	-4.2	-7.2	5.1	18.9*
